Reference: ChEMBL document CHEMBL3045963, “Synthesis of nalidixic acid based hydrazones as novel pesticides” (2010)
Converted amounts (≈) assume the structure as drawn.

Tests used:
Type in all cases: functional
[1] = system: Alternaria porri; experiment: Fungicidal activity against Alternaria porri by poisoned food technique; conditions: read-out: ED50 (the source's name)
[2] = system: Spodoptera litura; experiment: Insecticidal activity against third-instar larval stage of Spodoptera litura assessed as mortality at 0.1% applied topically on the ventral side of the larvae measured after 24 hr by contact method
Method in brief: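 Field-collected larvae are reared in the lab at 27 ± 1 °C and 70% RH. Two microliters of a 0.1% dichloromethane solution is applied to the ventral side. Ten treated larvae are kept per glass bottle and fed fresh castor leaves. Mortality is recorded at 24 h. Triplicate, solvent control.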

[3] = system: Callosobruchus maculatus; experiment: Insecticidal activity against adult Callosobruchus maculatus assessed as mortality at 0.1% at 27 +/-1 degC after 24 hr by contact based film residue method
Method in brief: (§1)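 Lab-reared adults, 2-5 days old, exposed to a dry film: 1 mL of 0.1% compound solution in dichloromethane is swirled in a 90 mm Petri plate and dried 3-5 min. Ten adults per plate are held at 27 ± 1 °C and 70% RH. Mortality is scored at 24 h, with no response to touch counted as dead. Triplicates, solvent control, malathion reference.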

[4] = system: Tribolium castaneum; experiment: Insecticidal activity against adult Tribolium castaneum (red flour beetle) in compound pre-treated green gram grains assessed as mortality at 20 mg/kg after 48 hr by feeding based residue method; conditions: in Vigna radiata
Method in brief: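 Green gram grains are treated with compound in dichloromethane (0.6 mg in 5 mL) at 20 mg active ingredient per kg grain (0.002%). Ten adults are released onto 10 g of treated grain in a plastic box. Mortality is recorded after 48 h. Triplicate, solvent-treated control.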

[5] = system: Fusarium oxysporum; experiment: Fungicidal activity against Fusarium oxysporum by poisoned food technique; conditions: read-out: ED50 (the source's name)
[6] = system: Macrophomina phaseolina; experiment: Fungicidal activity against Rhizoctonia bataticola by poisoned food technique; conditions: read-out: ED50 (the source's name)
[7] = system: Athelia rolfsii; experiment: Fungicidal activity against Athelia rolfsii by poisoned food technique; conditions: Agroathelia rolfsii; read-out: ED50 (the source's name)
[8] = system: Rhizoctonia solani; experiment: Fungicidal activity against Rhizoctonia solani by poisoned food technique; conditions: read-out: ED50 (the source's name)
[9] = system: Spodoptera litura; experiment: Insecticidal activity against third-instar larval stage of prestarved Spodoptera litura in castor leaf assessed as mortality at 0.1% treated for 2 secs before larval infestation measured after 24 hr by feeding method
Method in brief: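 Castor leaf is dipped 2 s in 0.1% compound solution, air-dried, and placed on moist filter paper in 9 cm Petri plates. Larvae starved 4 h beforehand are released singly, one per plate. Thirty replicates per treatment, solvent control. Mortality is scored after 24 h.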

[10] = system: Tribolium castaneum; experiment: Insecticidal activity against adult Tribolium castaneum (red flour beetle) assessed as mortality at 0.1% at 27 +/-1 degC after 24 hr by contact based film residue method; method in brief: as §1

Compound	EC50 [1]	mortality [2]	mortality [3]	mortality at 20 mg/kg [4]	EC50 [5]	EC50 [6]	EC50 [7]	EC50 [8]	mortality [9]	mortality [10]
CCn1cc(C(=O)N/N=C/c2ccccc2F)c(=O)c2ccc(C)nc21	78.3 µg/mL (≈ 222 µM)	10%	30%	10%	107 µg/mL (≈ 305 µM)	668 µg/mL (≈ 1900 µM)	540 µg/mL (≈ 1530 µM)	359 µg/mL (≈ 1020 µM)	90%	
CCOC(=O)CC(SP(=S)(OC)OC)C(=O)OCC (configuration not stated) [MALATHION]			100%	100%						100%
